Columns and labels:
[1] = target: Disintegrin and metalloproteinase domain-containing protein 17 (Homo sapiens, UniProt P78536); assay: Inhibition of human recombinant TACE after 60 mins by fluorescence plate reader
Method in brief: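 rh-TACE at 80 ng/mL with 10 μM MCA-Pro-Leu-Ala-Gln-Ala-Val-Dpa-Arg-Ser-Ser-Ser-Arg-NH₂, in 100 mM Tris-HCl pH 7.5, 150 mM NaCl, 10 mM CaCl₂, 0.05% Brij-35. Inhibitor preincubated for 15 min at 25 °C. Fluorescence (ex 325/em 405 nm) read at 60 min. IC50 from three linear-range points; mean of ≥2.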

[2] = target: T1, Interstitial collagenase (Homo sapiens, UniProt P03956); assay: Inhibition of human recombinant MMP1 after 60 mins by fluorescence plate reader
T1 sequence (P03956 whole entry): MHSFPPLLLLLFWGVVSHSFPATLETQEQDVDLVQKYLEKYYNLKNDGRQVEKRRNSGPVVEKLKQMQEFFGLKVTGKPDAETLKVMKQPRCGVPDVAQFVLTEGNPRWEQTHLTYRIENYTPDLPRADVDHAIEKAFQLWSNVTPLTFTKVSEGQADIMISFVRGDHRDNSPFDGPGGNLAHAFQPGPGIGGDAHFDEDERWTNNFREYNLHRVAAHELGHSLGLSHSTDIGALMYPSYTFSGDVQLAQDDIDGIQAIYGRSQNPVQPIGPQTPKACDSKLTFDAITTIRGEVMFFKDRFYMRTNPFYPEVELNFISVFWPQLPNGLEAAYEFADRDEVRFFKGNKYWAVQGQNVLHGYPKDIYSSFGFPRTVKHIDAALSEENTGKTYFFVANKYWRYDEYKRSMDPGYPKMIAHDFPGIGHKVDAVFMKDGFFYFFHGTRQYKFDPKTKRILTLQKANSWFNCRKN
Method in brief: (§1)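 Recombinant human enzyme at 20 ng/mL with 10 μM MOCAc-Lys-Pro-Leu-Gly-Leu-A2pr(Dnp)-Ala-Arg-NH₂, in 100 mM Tris-HCl pH 7.5, 150 mM NaCl, 10 mM CaCl₂, 0.05% Brij-35. Enzyme pretreated with inhibitor for 15 min at 25 °C, then substrate added. Fluorescence (ex 325, em 405 nm) read at 60 min. IC50 taken from three points in the linear range; mean of ≥2 determinations.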

[3] = target: T2, A disintegrin and metalloproteinase with thrombospondin motifs 5 (Homo sapiens, UniProt Q9UNA0); assay: Inhibition of human recombinant aggrecanase 2 after 150 mins by fluorescence plate reader
T2 sequence (Q9UNA0 whole entry): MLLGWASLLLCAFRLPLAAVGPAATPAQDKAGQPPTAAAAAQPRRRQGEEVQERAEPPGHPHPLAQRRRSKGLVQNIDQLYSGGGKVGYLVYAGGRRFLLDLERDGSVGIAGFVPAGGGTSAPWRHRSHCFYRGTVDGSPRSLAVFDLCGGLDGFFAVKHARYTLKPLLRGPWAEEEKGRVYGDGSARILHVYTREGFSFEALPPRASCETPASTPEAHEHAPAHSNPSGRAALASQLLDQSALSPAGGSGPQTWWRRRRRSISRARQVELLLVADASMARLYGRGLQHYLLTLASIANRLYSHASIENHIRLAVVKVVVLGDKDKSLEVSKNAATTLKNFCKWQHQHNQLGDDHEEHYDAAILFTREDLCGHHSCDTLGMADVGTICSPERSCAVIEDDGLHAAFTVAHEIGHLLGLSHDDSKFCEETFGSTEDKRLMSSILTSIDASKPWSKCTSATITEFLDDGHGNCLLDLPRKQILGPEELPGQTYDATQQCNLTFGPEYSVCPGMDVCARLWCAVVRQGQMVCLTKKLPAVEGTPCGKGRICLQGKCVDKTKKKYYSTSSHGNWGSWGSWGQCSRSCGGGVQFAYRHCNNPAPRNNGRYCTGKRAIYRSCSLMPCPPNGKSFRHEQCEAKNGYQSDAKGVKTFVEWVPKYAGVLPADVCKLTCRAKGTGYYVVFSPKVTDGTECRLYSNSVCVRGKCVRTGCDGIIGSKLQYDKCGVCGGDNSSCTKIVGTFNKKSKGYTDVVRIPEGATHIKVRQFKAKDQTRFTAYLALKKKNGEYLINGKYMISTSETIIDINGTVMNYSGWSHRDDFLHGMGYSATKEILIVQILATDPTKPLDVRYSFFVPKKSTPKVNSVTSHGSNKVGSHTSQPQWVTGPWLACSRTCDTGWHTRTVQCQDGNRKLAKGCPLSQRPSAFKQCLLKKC

[4] = target: Matrix metalloproteinase-14 (Homo sapiens, UniProt P50281); assay: Inhibition of human recombinant MMP14 after 60 mins by fluorescence plate reader; method in brief: as §1

Sequence of Disintegrin and metalloproteinase domain-containing protein 17 (P78536 whole entry, the tested form may be a part): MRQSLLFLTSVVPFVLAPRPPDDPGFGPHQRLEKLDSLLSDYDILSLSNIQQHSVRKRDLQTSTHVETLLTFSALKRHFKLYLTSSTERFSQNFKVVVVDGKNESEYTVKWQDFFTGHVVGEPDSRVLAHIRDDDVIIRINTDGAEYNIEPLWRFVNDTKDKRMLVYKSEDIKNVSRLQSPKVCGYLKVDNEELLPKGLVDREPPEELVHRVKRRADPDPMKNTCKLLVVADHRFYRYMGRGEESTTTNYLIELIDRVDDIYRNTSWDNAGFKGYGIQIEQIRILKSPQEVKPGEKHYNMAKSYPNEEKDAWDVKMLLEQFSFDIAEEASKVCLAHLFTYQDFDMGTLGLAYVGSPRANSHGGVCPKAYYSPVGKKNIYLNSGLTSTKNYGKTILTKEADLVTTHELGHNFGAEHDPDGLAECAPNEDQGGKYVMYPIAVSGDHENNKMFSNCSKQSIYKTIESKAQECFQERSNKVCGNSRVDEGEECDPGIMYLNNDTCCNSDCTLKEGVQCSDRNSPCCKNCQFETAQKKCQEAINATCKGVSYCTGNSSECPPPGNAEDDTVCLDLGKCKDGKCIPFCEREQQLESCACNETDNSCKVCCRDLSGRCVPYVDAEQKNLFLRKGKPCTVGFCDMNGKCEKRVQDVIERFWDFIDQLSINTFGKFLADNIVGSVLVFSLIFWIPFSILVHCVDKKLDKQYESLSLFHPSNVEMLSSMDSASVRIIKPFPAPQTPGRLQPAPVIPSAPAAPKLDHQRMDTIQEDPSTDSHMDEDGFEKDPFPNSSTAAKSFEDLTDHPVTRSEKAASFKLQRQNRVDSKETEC

SMILES	IC50 [1]	IC50 [2]	IC50 [3]	IC50 [4]
C[C@@H]1[C@H](c2ccccc2)[C@]1(NS(=O)(=O)c1cc2nn3cc(Cl)ccc3c2s1)C(=O)O	> 10000 nM	1300 nM	29 nM	100 nM
COc1ccc2c(c1)nc1n2CCN(S(=O)(=O)N[C@@]2(C(=O)O)[C@H](C)[C@@H]2c2ccccc2)C1	> 10000 nM	> 10000 nM	330 nM	4300 nM
C[C@@H]1[C@H](c2ccccc2)[C@]1(NS(=O)(=O)N1CCn2c(nc3cc(C#N)ccc32)C1)C(=O)O	> 10000 nM	> 10000 nM	250 nM	4900 nM
C[C@@H]1[C@H](c2ccccc2)[C@]1(NS(=O)(=O)N1CCn2c(nc3cc(Cl)ccc32)C1)C(=O)O	> 10000 nM	> 10000 nM	60 nM	610 nM
C[C@@H]1CN(S(=O)(=O)N[C@@]2(C(=O)O)[C@H](C)[C@@H]2c2ccccc2)CCN1c1cc(C(C)(F)F)on1	> 10000 nM	2600 nM	130 nM	1100 nM
C[C@@H]1[C@H](c2ccccc2)[C@]1(NS(=O)(=O)N1CCn2c(nc3ccccc32)C1)C(=O)O	> 10000 nM	> 10000 nM	92 nM	2200 nM
C[C@@H]1[C@H](c2ccccc2)[C@]1(NS(=O)(=O)N1CCc2c(nc3cc(Cl)ccn23)C1)C(=O)O	> 10000 nM	> 10000 nM	21 nM	270 nM
Cc1cnn(-c2ccc(S(=O)(=O)N[C@@]3(C(=O)O)[C@H](C)[C@@H]3c3ccccc3)s2)c1	> 10000 nM	< 300 nM	19 nM	1.2 nM
C[C@@H]1[C@H](c2ccccc2)[C@]1(NS(=O)(=O)c1cc2[nH]c3cc(Cl)ccc3c2s1)C(=O)O	3800 nM	1000 nM	2.9 nM	17 nM
Cc1cc(S(=O)(=O)N[C@@]2(C(=O)O)[C@H](C)[C@@H]2c2ccccc2)sc1-n1cc(Cl)cn1	–	–	> 1000 nM	–
C[C@@H]1[C@H](c2ccccc2)[C@]1(NS(=O)(=O)c1cc2[nH]c3cc(F)ccc3c2s1)C(=O)O	1100 nM	230 nM	8.3 nM	8 nM
C[C@@H]1[C@H](c2ccccc2)[C@]1(NS(=O)(=O)N1CCn2c(nc3cc(F)ccc32)C1)C(=O)O	> 10000 nM	> 10000 nM	20 nM	1100 nM
C[C@@H]1[C@H](c2ccccc2)[C@]1(NS(=O)(=O)c1cc2nc3cc(Cl)ccn3c2s1)C(=O)O	> 10000 nM	1500 nM	23 nM	100 nM
C[C@@H]1CN(S(=O)(=O)N[C@@]2(C(=O)O)[C@H](C)[C@@H]2c2ccccc2)CCN1c1ccc(F)cc1	> 10000 nM	> 10000 nM	180 nM	> 10000 nM
C[C@@H]1[C@H](c2ccccc2)[C@]1(NS(=O)(=O)c1ccc(-c2ccc(Cl)cc2)s1)C(=O)O	2700 nM	4000 nM	–	19 nM
C[C@@H]1[C@H](c2ccccc2)[C@]1(NS(=O)(=O)N1CCN(c2ccc(Cl)cc2)C(CO)C1)C(=O)O (mixture of isomers)	–	–	230 nM	6100 nM
C[C@@H]1[C@H](c2ccccc2)[C@]1(NS(=O)(=O)N1CCN(c2ccc(Cl)cc2)CC1)C(=O)O	> 10000 nM	> 10000 nM	87 nM	450 nM
C[C@@H]1[C@H](c2ccccc2)[C@]1(NS(=O)(=O)N1CCc2c(nc3cc(F)ccn23)C1)C(=O)O	6300 nM	> 10000 nM	17 nM	2100 nM
Cc1ccc2c(c1)nc1n2CCN(S(=O)(=O)N[C@@]2(C(=O)O)[C@H](C)[C@@H]2c2ccccc2)C1	> 10000 nM	> 10000 nM	320 nM	900 nM
C[C@@H]1[C@H](c2ccccc2)[C@]1(NS(=O)(=O)N1Cc2nc3cc(Cl)ccn3c2C1)C(=O)O	> 10000 nM	3700 nM	66 nM	280 nM
CCC1CN(S(=O)(=O)N[C@@]2(C(=O)O)[C@H](C)[C@@H]2c2ccccc2)CCN1c1ccc(Cl)cc1 (mixture of isomers)	–	–	410 nM	> 10000 nM

Further compounds by falling IC50 [3], results first:

IC50 [1]	IC50 [2]	IC50 [3]	IC50 [4]	SMILES
–	–	330 nM	2900 nM	C[C@@H]1[C@H](c2ccccc2)[C@]1(NS(=O)(=O)N1CCN(c2ccc(Cl)cc2)C(C)(C)C1)C(=O)O
–	> 10000 nM	270 nM	1400 nM	C[C@@H]1CN(S(=O)(=O)N[C@@]2(C(=O)O)[C@H](C)[C@@H]2c2ccccc2)CCN1c1ccc(C2CC2)cc1
> 10000 nM	> 10000 nM	110 nM	2300 nM	C[C@@H]1[C@H](c2ccccc2)[C@]1(NS(=O)(=O)N1CCn2c(cc3cc(Cl)sc32)C1)C(=O)O
> 10000 nM	> 10000 nM	100 nM	240 nM	C[C@@H]1[C@H](c2ccccc2)[C@]1(NS(=O)(=O)N1CCn2c(nc3ccc(F)cc32)C1)C(=O)O
> 10000 nM	> 10000 nM	67 nM	1400 nM	COCc1cc(N2CCN(S(=O)(=O)N[C@@]3(C(=O)O)[C@H](C)[C@@H]3c3ccccc3)C[C@H]2C)no1
> 10000 nM	> 10000 nM	62 nM	300 nM	C[C@@H]1[C@H](c2ccccc2)[C@]1(NS(=O)(=O)N1CC=C(c2ccc(Cl)cc2)CC1)C(=O)O
> 10000 nM	> 10000 nM	39 nM	420 nM	C[C@@H]1[C@H](c2ccccc2)[C@]1(NS(=O)(=O)N1CCn2c(cc3cc(Cl)ccc32)C1)C(=O)O
> 10000 nM	2300 nM	38 nM	98 nM	C[C@@H]1[C@H](c2ccccc2)[C@]1(NS(=O)(=O)N1CCc2c([nH]c3cc(F)ccc23)C1)C(=O)O
> 10000 nM	> 10000 nM	33 nM	6000 nM	C[C@@H]1CN(S(=O)(=O)N[C@@]2(C(=O)O)[C@H](C)[C@@H]2c2ccccc2)CCN1c1ccc(C#N)s1
1600 nM	33 nM	17 nM	1.3 nM	COc1cnn(-c2ccc(S(=O)(=O)N[C@@]3(C(=O)O)[C@H](C)[C@@H]3c3ccccc3)s2)c1
1900 nM	1300 nM	10 nM	25 nM	C[C@@H]1[C@H](c2ccccc2)[C@]1(NS(=O)(=O)c1cc2[nH]c3ccc(F)cc3c2s1)C(=O)O
> 10000 nM	> 10000 nM	10 nM	2100 nM	C[C@@H]1[C@](C)(c2ccccc2)[C@]1(NS(=O)(=O)N1CCc2c(nn3cc(F)ccc23)C1)C(=O)O
> 10000 nM	4200 nM	8.6 nM	140 nM	C[C@@H]1[C@H](c2ccccc2)[C@]1(NS(=O)(=O)N1CCc2c(nn3cc(F)ccc23)C1)C(=O)O

— ChEMBL document CHEMBL1765003, “Discovery of (1S,2R,3R)-2,3-dimethyl-2-phenyl-1-sulfamidocyclopropanecarboxylates: novel and highly selective aggrecanase inhibitors” (J Med Chem, 2011)
